# Test results: PubChem BioAssay
# This is one part of the list. Values without a mark were called inactive.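 How the source made its calls: active means mean activation of the triplicate above a set limit carried over from the primary screen, none filed active; inactive means the rest.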
# Biological target: Oxysterols receptor LXR-beta (Homo sapiens) (UniProt P55055)
# Test: LXR agonists, Gal4 luciferase reporter, confirmation, counter-screen for hgDAF-12 agonist project, cell-based, luminescence, HEK293, H. glycines campaign (AID 743051)
# Details: 24 h, at 6.8 µM, active compounds read high
# In short: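 test system = Gal4-LXR luciferase reporter HEK293 cells | times = 3 h cell plating, then 24 h compound exposure at 37 °C | signal = luciferase luminescence | benchmarks = DMSO low control, 0.68% final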
# Chain of Oxysterols receptor LXR-beta (Homo sapiens) (P55055 whole entry, looked up, the tested form may be a part): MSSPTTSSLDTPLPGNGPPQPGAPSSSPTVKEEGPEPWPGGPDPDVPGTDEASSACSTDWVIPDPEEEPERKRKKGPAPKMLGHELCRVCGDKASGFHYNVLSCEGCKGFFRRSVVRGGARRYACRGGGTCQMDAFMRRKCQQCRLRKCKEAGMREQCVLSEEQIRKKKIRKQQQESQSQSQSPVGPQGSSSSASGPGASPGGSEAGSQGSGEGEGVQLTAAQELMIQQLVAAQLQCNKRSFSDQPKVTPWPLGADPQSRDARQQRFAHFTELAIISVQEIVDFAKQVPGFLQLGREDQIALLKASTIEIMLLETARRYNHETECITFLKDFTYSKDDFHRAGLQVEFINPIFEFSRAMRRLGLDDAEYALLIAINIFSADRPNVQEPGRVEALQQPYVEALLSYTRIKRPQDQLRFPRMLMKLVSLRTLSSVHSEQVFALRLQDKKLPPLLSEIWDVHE
row,SMILES,activation [%]
1,CC(C)(C)c1csc(NC2=NS(=O)(=O)c3ccccc32)n1,0.75
2,Cc1ccccc1Nc1nc(-c2cccnc2)cs1,0.7
3,Cc1ccc(NC(=O)c2sccc2C)cc1[N+](=O)[O-],0.43
4,CCCNC(=O)c1c(Cl)cnn1-c1ccc(C)cc1,0.55
5,O=C(NCCc1c[nH]c2ccccc12)c1cc2ccccc2oc1=O,0.56
6,Cc1ccc(C(=O)NNc2ncnc3ccccc23)cc1,0.43
7,COC(=O)c1sc(NC(=O)c2ccc(OC)cc2OC)nc1C,1.05
8,COc1ccc(-c2cn3cccnc3n2)cc1,0.23
9,N#CC1(Nc2ccc(-c3ccc(Cl)cc3)cc2)CCCC1,0.34
10,CC(=O)c1ccccc1NC(=O)COC(=O)C1COc2ccccc2O1 (stereo unspecified),0.04
11,Cc1cccc(NC(=O)/C=C/c2ccc3c(c2)OCO3)n1,0.84
